Source: PubChem
Ecoli tolC = growth inhibitors of E. coli tolC mutant, primary screen, strain BW25113 ΔtolC::kan, 384-well | AID 573, 2007 | growth inhibition, % at 10 µM (by protocol) | 65,000 tested, 2.2% active | OD615;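 active = growth inhibition at or above a cutoff equal to the mean over every tested compound plus 3 SD, cut at about 60% in these data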;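 also: growth measured after 20 h incubation at 37 °C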
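Test system: tolC-deleted E. coli BW25113 | Medium: LB with kanamycin 50 µg/mL | Compound dosing: Single concentration, 10 µM final per compound | Schedule: 37 °C, 20 h exposure | Measured by: OD at 615 nm | Evaluation: Percent growth inhibition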
E coli WT exp = growth inhibitors of wild-type E. coli, primary screen, strain BW25113, expanded library, OD600; growth inhibition, % at 100 µM; OD600 absorbance; 98,000 tested, 0.15% active;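 active = growth inhibition above about 50% at one test dose, limit read from the data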;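 also: growth measured after 20 h incubation at 37 °C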
Fibroblast inh = antiproliferative effect on LL 47 fibroblasts – human, LL 47 cells, CellTiter-Glo luminescence, primary screen | LL 47 human lung fibroblast viability, ATP luminescence; stronger effect = lower value | viability, % at 10 µM | 85,000 tested, 1.1% active | AID 719, 2007;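 active = viability at or below 50% in the single dose screen; inactive = viability above 50%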;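 also: compound exposure lasted 72 h before the ATP readout; 100% = median luminescence of untreated cell-only wells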
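Material: human lung fibroblast line LL 47, low passage; Evaluation: viability percentage against median untreated-cell control; Buffer or medium: 15% FBS in IMEM; Incubation: 72 h compound exposure at 37 °C after overnight plating; Dosing: 0.1% DMSO in all compound wells; Measured by: CellTiter-Glo luminescence.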
HUVEC prolif 384 = inhibitors of HUVEC proliferation, primary screen, cell-based, 384-well | CellTiter-Glo luminescence, 72 h; stronger effect = lower value | viability, % at 10 µM (by protocol) | 86,000 tested, 1.1% active | AID 648, 2007;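 active = viability at or below 30%; inactive = viability above 30%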;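 also: 100% = median luminescence of DMSO-only cell control wells on each plate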
H69AR inhibit = proliferation blockers of H69AR lung cancer cells, primary screen, cell-based, human, 86K library | 85,000 tested, 6% active | H69AR lung tumor viability, ATP luminescence, 72 h; stronger effect = lower value | viability, % at 10 µM;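 active = viability at or below 40%; inactive = viability above 40%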;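 also: multidrug resistant small cell line overexpressing MRP-1 efflux transporter; 100% = mean luminescence of untreated control wells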
Jurkat tox 60K = cytotoxicity toward Jurkat T cells, primary screen, cytotoxicity control, cell-based, Jurkat E6.1, 60K MLSMR library | Jurkat E6.1 viability, ATP luminescence, 48 h | inhibition, % at 4 µM | 56,000 tested, 1.2% active;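 active = inhibition above the mean inhibition of all tested compounds plus 3 SD, cut at about 28% in these data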
* hit, by the source's call; · = no result given. The list is not random: actives were taken first. Their share in the collection is about 6.4%.

SMILES	Ecoli tolC	E coli WT exp	Fibroblast inh	HUVEC prolif 384	H69AR inhibit	Jurkat tox 60K
COc1ccc(CCn2c(SCC(=O)Nc3cc(C)on3)nc3ccccc3c2=O)cc1OC	-8	-3	103	68	33*	-2
COc1ccc(C2=NOC(C(=O)NCc3ccccc3)C2)cc1 (stereo not drawn)	-13	-5	83	62	44	45*
O=C(Nc1ccccc1N1CCCCC1)c1cccs1	100*	-6	85	104	62	2
CCCn1c(SCC(=O)Nc2sc(C)c(C)c2C(=O)OC)nc2c1c(=O)n(C)c(=O)n2C	-41	·	94	80	66	5
CCN(CC)S(=O)(=O)c1cccc(-c2nnc(C(=O)c3ccc(C(F)(F)F)cc3)o2)c1	-8	-12	102	93	65	8
O=C1CCCC2=C1C1c3ccccc3C(=O)N1c1ccc(C(=O)c3ccccc3)cc1N2 (stereo not drawn)	·	·	107	50	21*	·
Cc1ccnc(NC(=O)c2ccccc2NC(=O)C(C)(C)C)c1	·	·	·	62	20*	·
Cc1nnc(NC(=O)c2c(-c3ccccc3)noc2C)s1	·	-6	105	101	109	·
O=C(Nc1cccc2c1[nH]c1ccccc12)C(F)(F)F	·	·	99	95	11*	·
Cc1nc2c(Cl)cccc2[nH]1	·	2	102	99	104	·
COc1ccc(CNC(=O)C2CC(c3ccccc3[N+](=O)[O-])=NO2)cc1 (stereo not drawn)	·	5	·	·	·	·
CCOC(=O)C(C(=O)OCC)C(C(=O)OCC)N1CCOCC1 (stereo not drawn)	·	14	1.9*	2.9*	0.7*	·
CC(=O)c1c(C)n([O-])c2ccc(C)cc2[n+]1=O	72*	53*	106	94	79	15
O=c1c2ccccc2nc(-c2ccco2)n1Cc1ccccc1	-7	-3	87	79	73	·
COc1ccc(OCCn2c(NC(=O)c3ccco3)nc3ccccc32)cc1	7	-8	59	78	39*	5
Cc1[nH]nc(N=CC2=C(O)CC(C)(C)CC2=O)c1-c1ccc(Cl)cc1	15	12	92	106	31*	2
CC1CCN(C(=O)C2CCN(S(=O)(=O)c3cccc4nonc34)CC2)CC1	·	0	·	·	·	·
CC(C)c1ccc2oc(=O)cc(CN3CCN(c4ccc(F)cc4)CC3)c2c1	37	-15	92	70	69	3
COc1cc(OC)cc(C(=O)Nc2ccc(-c3nc4ccccc4o3)cc2)c1	12	-11	108	35	30*	-18
O=C(N/N=C\c1ccccc1)c1sccc1-n1cccc1	·	0	·	·	·	·
O=C(O)/C(=C\c1ccco1)NC(=O)c1cccc2ccccc12	·	6	·	·	·	·
CC1CCCN(c2oc(-c3cccc4ccccc34)nc2C#N)C1 (stereo not drawn)	-13	-19	47*	96	95	-1
CC(Oc1ccccc1)C(=O)Nc1nc2c(s1)C(=O)CC(C)(C)C2 (stereo not drawn)	·	3	98	108	95	·
COc1ccc(Cn2nnnc2C(C(C)C)N2CCc3ccccc32)cc1 (stereo not drawn)	73*	-4	87	80	75	2
O=C(CNC(=O)c1ccc([N+](=O)[O-])cc1)c1ccccc1	·	-2	·	·	·	·
O=C(Nc1ccccc1-c1ccccc1NC(=O)c1ccco1)c1ccco1	·	·	102	90	40*	·
COc1cccc(C2C(C(=O)c3sc(C)nc3C)=C(O)C(=O)N2CCN(C)C)c1OC (stereo not drawn)	-11	·	104	96	99	-1
CCOc1ccccc1C(=O)N1CCN(C(c2ccccc2)c2ccccc2)CC1	·	10	·	·	·	·
COC(=O)C1=C(CSCc2ccccc2)NC(=O)NC1c1cc(C)ccc1C (stereo not drawn)	·	-4	101	91	65	·
